Source: ChEMBL document CHEMBL4725498, “Synthesis and Biological Evaluations of Electrophilic Steroids Inspired by the Taccalonolides” (ACS Med Chem Lett, 2020)
Activity calls are given as the source filed them. The rule behind the calls is not given here.

Assays:
Tubulin (Homo sapiens) [1] = target: T1, Tubulin (Homo sapiens) (UniProt P68371+Q9H4B7+P0DPH7+P68366+Q13509+Q71U36+P04350+Q3ZCM7+P07437+P68363+Q9BQE3+Q6PEY2+Q13885+Q9BVA1+Q9BUF5); test: Induction of microtubule destabilization in human BT-549 cells assessed as loss of microtubule network at 100 nM incubated for 6 hrs by indirect immunofluorescence assay; type: cell-based
Summary of the method: (§1)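 BT-549 cells were treated for 6 h with compound or DMSO vehicle. Microtubules were then visualised by immunofluorescence with a β-tubulin antibody, scoring microtubule loss or bundling.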

HCC1937 = test: Cytotoxicity against human HCC1937 cells assessed as reduction in cell viability measured after 48 hrs by sulforhodamine B assay; type: functional; conditions: read-out: LC50 (the source's name)
Summary of the method: (§2)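 Breast lines were tested in a 48 h SRB assay: four molecularly diverse triple-negative lines plus nontumorigenic MCF 10A, with MCF 10A tested up to 50 μM. LC50 values came from concentration–response curves. Complete cytotoxicity was taken as the concentration giving full cell kill after 48 h incubation.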

Tubulin (Homo sapiens) [2] = target: T1, Tubulin (Homo sapiens); test: Induction of microtubule stabilization in human BT-549 cells assessed as bundling of microtubule network at 1 microM incubated for 6 hrs by indirect immunofluorescence assay; type: cell-based; summary of the method: as §1
Sus scrofa [3] = species on record: Sus scrofa; test: Inhibition of porcine brain tubulin polymerization assessed as reduction in rate and extent of tubulin polymerization at 5 to 10 uM by turbidimetric assay; conditions: dose microM 5-10
Summary of the method: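 Purified porcine brain tubulin (20 μM) was incubated with a range of compound concentrations. Polymerization was monitored turbidimetrically after shift to 37 °C.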

BT-549 [4] = test: Cytotoxicity against human BT-549 cells assessed as reduction in cell viability measured after 48 hrs by sulforhodamine B assay; type: functional; conditions: read-out: LC50 (the source's name); summary of the method: as §2
HeLa [5] = test: Antiproliferative activity against human HeLa cells assessed as growth inhibition measured after 48 hrs by sulforhodamine B assay; type: functional
Summary of the method: (§3)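 HeLa cells exposed to compound for 48 h, then growth measured by sulforhodamine B (SRB) staining. GI50 (50% growth inhibition), TGI (total growth inhibition) and LC50 (50% cytotoxicity) were read from concentration–response data. Values are average ± SEM, n = 3–5.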

HeLa [6] = test: Cytotoxicity against human HeLa cells assessed as reduction in cell viability measured after 48 hrs by sulforhodamine B assay; type: functional; conditions: read-out: LC50 (the source's name); summary of the method: as §3
BT-549 [7] = test: Cytotoxicity against human BT-549 cells assessed as concentration required for complete reduction in cell viability incubated for 48 hrs by sulforhodamine B assay; type: functional; summary of the method: as §2
Sus scrofa [8] = species on record: Sus scrofa; test: Inhibition of porcine brain tubulin polymerization assessed as reduction in rate and extent of tubulin polymerization at 20 uM by turbidimetric assay
Summary of the method: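 Purified porcine brain tubulin (20 μM) was incubated with 20 μM compound or DMSO vehicle. Polymerization was monitored turbidimetrically after shift to 37 °C.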

MDA-MB-231 = test: Cytotoxicity against human MDA-MB-231 cells assessed as reduction in cell viability measured after 48 hrs by sulforhodamine B assay; type: functional; summary of the method: as §2
HeLa [9] = test: Antiproliferative activity against human HeLa cells assessed as reduction in cell growth incubated for 8 hrs by trypan blue exclusion assay; type: functional, cell-based
Summary of the method: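 HeLa viability was followed during the first 8 h of treatment by trypan blue exclusion.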

[10] = Selectivity index, ratio of LC50 for human HeLa cells to LC50 for human HCC1937 cells measured after 48 hrs by sulforhodamine B assay; type: functional
OVCAR-5 = test: Antiproliferative activity against human OVCAR-5 cells assessed as reduction in cell growth at 0.01 to 10 uM incubated for 48 hrs by SRB assay; type: functional, cell-based; conditions: dose microM 0.01-10, time 48.0 hrs
SK-OV-3 [11] = test: Antiproliferative activity against human SKOV3-M6/6 cells assessed as reduction in cell growth at 0.01 to 10 uM incubated for 48 hrs by SRB assay; type: functional, cell-based; conditions: dose microM 0.01-10, time 48.0 hrs
[12] = Selectivity ratio of antiproliferative activity against human SKOV3-M6/6 cells transfected with MDR1 to antiproliferative activity against human SKOV3 cells measured after 48 hrs by sulforhodamine B assay; type: functional
MDA-MB-453 = test: Cytotoxicity against human MDA-MB-453 cells assessed as reduction in cell viability measured after 48 hrs by sulforhodamine B assay; type: functional; summary of the method: as §2
HeLa [13] = test: Inhibition of colony formation in human HeLa cells at 1.4 uM treated for 8 hrs followed by compound washout and measured after 11 days by crystal violet staining based assay; type: functional
Summary of the method: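 HeLa cells were treated for 8 h with 1.4 μM compound or EtOH vehicle, then the drug was washed out. Colonies were scored 11 days after removal. Groups were compared with vehicle by 1-way ANOVA with Dunnett's post hoc test.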

SK-OV-3 [14] = test: Antiproliferative activity against human SKOV3 cells assessed as reduction in cell growth at 0.01 to 10 uM incubated for 48 hrs by SRB assay; type: functional, cell-based; conditions: dose microM 0.01-10, time 48.0 hrs
ES2 = test: Antiproliferative activity against human ES-2 cells assessed as reduction in cell growth at 0.01 to 10 uM incubated for 48 hrs by SRB assay; type: functional, cell-based; conditions: dose microM 0.01-10, time 48.0 hrs
HeLa [15] = test: Antiproliferative activity against human HeLa cells assessed as reduction in cell viability incubated for 8 hrs by sulforhodamine B assay; type: functional; conditions: read-out: LC50 (the source's name)
MCF-10A = test: Cytotoxicity against human MCF10A cells assessed as reduction in cell viability measured after 48 hrs by sulforhodamine B assay; type: cell-based; summary of the method: as §2

With `C[C@]12CC=CC[C@@H]1CC[C@@H]1[C@@H]2CC[C@]2(C)C(=O)C=C[C@@H]12` the Activity (Tubulin (Homo sapiens) [1]) was “inactive”, the CC50 (HCC1937) was 1390 nM and the Activity (Tubulin (Homo sapiens) [2]) was “inactive”. The inhibition (Sus scrofa [3]) was “Dose-dependent effect”, the CC50 (BT-549 [4]) was 610 nM and the GI50 (HeLa [5]) was 470 nM. For the same molecule, the TGI (HeLa [5]) was 720 nM, the CC50 (HeLa [6]) was 1070 nM and the CC100 (BT-549 [7]) was 1 µM. The inhibition (Sus scrofa [8]) was “Active” and the CC50 (MDA-MB-231; read-out: LC50 (the source's name)) was 1920 nM.
In the case of `C[C@]12C[C@H]3O[C@H]3C[C@@H]1CC[C@H]1[C@@H]3[C@@H]4O[C@@H]4C(=O)[C@@]3(C)CC[C@@H]12`, the Activity (HeLa [9]) is reported as “inactive”, the RatioLC50 [10] is reported as 2 and the Activity (OVCAR-5) is reported as “Active”. The Activity (SK-OV-3 [11]) was “Active”, the CC50 (HCC1937) was 470 nM and the Ratio [12] was 5. The LC50 (concentration killing 50% of cells) (MDA-MB-453) was 740 nM, the inhibition at 1.4 µM (HeLa [13]) was 100% and the Activity (SK-OV-3 [14]) was “Active”. The Activity (ES2) was “Active”, the CC50 (BT-549 [4]) was 1070 nM and the GI50 (HeLa [5]) was 520 nM. The TGI (HeLa [5]) was 740 nM, the CC50 (HeLa [6]) was 1090 nM and the inhibition (Sus scrofa [8]) was “inactive”. The CC50 (HeLa [15]) was 1400 nM, the LC50 (MCF-10A) was > 50000 nM and the LC50 (concentration killing 50% of cells) (MDA-MB-231) was 2500 nM.
